According to ChEMBL document CHEMBL2203103, “Discovery of a novel series of benzimidazole derivatives as diacylglycerol acyltransferase inhibitors” (Bioorg Med Chem Lett, 2012):
Active and inactive are the calls of the source. The calls are words filed in the database; no cut-off is given here.

How the values were obtained:
[1] = target: T1, Diacylglycerol O-acyltransferase 1 (Rattus norvegicus, UniProt Q9ERM3); assay: (§1) Inhibition of DGAT in rat liver microsomes; design: species or system Microsome
T1 sequence (Q9ERM3 whole entry): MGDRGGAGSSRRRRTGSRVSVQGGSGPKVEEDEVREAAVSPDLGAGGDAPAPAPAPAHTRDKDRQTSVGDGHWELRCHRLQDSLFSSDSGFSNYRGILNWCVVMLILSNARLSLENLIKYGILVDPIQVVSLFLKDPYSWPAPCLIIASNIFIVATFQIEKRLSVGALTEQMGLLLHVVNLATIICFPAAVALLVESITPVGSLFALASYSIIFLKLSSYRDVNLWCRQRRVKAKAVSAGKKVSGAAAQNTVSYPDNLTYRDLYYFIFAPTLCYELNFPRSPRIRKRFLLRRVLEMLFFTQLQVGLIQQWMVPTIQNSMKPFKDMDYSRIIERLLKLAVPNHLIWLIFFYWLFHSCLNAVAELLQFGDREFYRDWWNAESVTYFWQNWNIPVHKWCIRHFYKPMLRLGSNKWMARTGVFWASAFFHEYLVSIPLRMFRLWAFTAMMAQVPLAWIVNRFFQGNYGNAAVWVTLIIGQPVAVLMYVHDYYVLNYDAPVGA
Outline: (§2)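 DGAT activity was measured in microsomes prepared from rat liver, using a modified version of Coleman's method. IC₅₀ values were determined.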

Mus musculus [2] = organism: Mus musculus; assay: Antiobesity activity in high fat diet-induced obese mouse assessed as decrease in retroperitoneal fat (reference value: 1.41 +/- 0.29 %); type: functional; design: scale not given: the % may be the effect or the level left
Outline: (§3)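 In 6-week-old male diet-induced obese mice, HFD-fed and individually housed (23 °C ± 3 °C, 12-h light–dark, food and water ad libitum), total and retroperitoneal fat were weighed after 5 weeks of treatment. Values are given as (tissue weight/body weight) × 100 and compared with normal-diet and untreated HFD groups.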

Mus musculus [3] = organism: Mus musculus; assay: Antiobesity activity in high fat diet-induced obese mouse assessed as decrease in abdominal and epididymal fat (reference value: 5.34 +/- […]); type: functional; design: scale not given: the % may be the effect or the level left
Mus musculus [4] = organism: Mus musculus; assay: Antiobesity activity in high fat diet-induced obese mouse assessed as decrease in total fat (reference value: 6.75 +/- 1.18 %); type: functional; design: scale not given: the % may be the effect or the level left; outline: as §3
Mus musculus [5] = organism: Mus musculus; assay: Antidyslipidemic activity in high fat diet-induced obese mouse assessed as increase in blood HDL-cholesterol level (reference value: 17.4 +/- 2.15 mg/dl); type: functional
Mus musculus [6] = organism: Mus musculus; assay: Antiobesity activity in high fat diet-induced obese mouse assessed as inhibition of body weight gain after 5 weeks (reference value: 52.9 +/- 1.20 g); type: functional
Mus musculus [7] = organism: Mus musculus; assay: Antiobesity activity in high fat diet-induced obese mouse assessed as inhibition of body weight gain after 4 weeks (reference value: 49.9 +/- 1.24 g); type: functional
Mus musculus [8] = organism: Mus musculus; assay: Antiobesity activity in high fat diet-induced obese mouse assessed as inhibition of body weight gain after 3 weeks (reference value: 45.9 +/- 2.29 g); type: functional
Mus musculus [9] = organism: Mus musculus; assay: Antiobesity activity in high fat diet-induced obese mouse assessed as inhibition of body weight gain after 2 weeks (reference value: 37.8 +/- 3.55 g); type: functional
Mus musculus [10] = organism: Mus musculus; assay: Antiobesity activity in high fat diet-induced obese mouse assessed as inhibition of body weight gain after 1 week (reference value: 35.2 +/- 1.57 g); type: functional
Mus musculus [11] = organism: Mus musculus; assay: Antidyslipidemic activity in high fat diet-induced obese mouse assessed as decrease in blood LDL-cholesterol level (reference value: 119 +/- 14.3 mg/dl); type: functional
Mus musculus [12] = organism: Mus musculus; assay: Antidyslipidemic activity in high fat diet-induced obese mouse assessed as decrease in total blood triglyceride level (reference value: 120 +/- 11.2 mg/dl); type: functional
Mus musculus [13] = organism: Mus musculus; assay: Antidyslipidemic activity in high fat diet-induced obese mouse assessed as decrease in total blood cholesterol level (reference value: 160 +/- 13.9 mg/dl); type: functional
Mus musculus [14] = assay: Antiobesity activity in high fat diet-induced obese mouse assessed as inhibition of body weight gain at 10 mg/kg after 5 weeks (reference value: 52.9 +/- 1.20 g); type: functional
Mus musculus [15] = assay: Antiobesity activity in high fat diet-induced obese mouse assessed as inhibition of body weight gain at 10 mg/kg after 4 weeks (reference value: 49.9 +/- 1.24 g); type: functional
Mus musculus [16] = assay: Antiobesity activity in high fat diet-induced obese mouse assessed as inhibition of body weight gain at 10 mg/kg after 3 weeks (reference value: 45.9 +/- 2.29 g); type: functional
Mus musculus [17] = assay: Antiobesity activity in high fat diet-induced obese mouse assessed as inhibition of body weight gain at 10 mg/kg after 2 weeks (reference value: 37.8 +/- 3.55 g); type: functional
Mus musculus [18] = assay: Antiobesity activity in high fat diet-induced obese mouse assessed as inhibition of body weight gain at 10 mg/kg after 1 week (reference value: 35.2 +/- 1.57 g); type: functional
HepG2 = assay: Cytotoxicity against human HepG2 cells assessed as cell viability after 48 hrs by MTT assay; type: cell-based; conditions: hepg2, 48 h
Outline: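 HepG2 cells were kept in DMEM with 10% heat-inactivated FBS and 1% penicillin–streptomycin at 37 °C in 5% CO₂. Cells were seeded at 2 × 10⁴ per well, exposed to compound for 48 h, and viability was read by MTT as formazan absorbance at 560 nm.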

[19] = target: T2, Diacylglycerol O-acyltransferase 1 (Homo sapiens) (UniProt O75907); assay: Residual DGAT activity in human HepG2 cells using [14C]acetate as substrate assessed as formation of [14C]-triglyceride at 3 uM by chromatographic analysis relative to control
T2 sequence (whole entry): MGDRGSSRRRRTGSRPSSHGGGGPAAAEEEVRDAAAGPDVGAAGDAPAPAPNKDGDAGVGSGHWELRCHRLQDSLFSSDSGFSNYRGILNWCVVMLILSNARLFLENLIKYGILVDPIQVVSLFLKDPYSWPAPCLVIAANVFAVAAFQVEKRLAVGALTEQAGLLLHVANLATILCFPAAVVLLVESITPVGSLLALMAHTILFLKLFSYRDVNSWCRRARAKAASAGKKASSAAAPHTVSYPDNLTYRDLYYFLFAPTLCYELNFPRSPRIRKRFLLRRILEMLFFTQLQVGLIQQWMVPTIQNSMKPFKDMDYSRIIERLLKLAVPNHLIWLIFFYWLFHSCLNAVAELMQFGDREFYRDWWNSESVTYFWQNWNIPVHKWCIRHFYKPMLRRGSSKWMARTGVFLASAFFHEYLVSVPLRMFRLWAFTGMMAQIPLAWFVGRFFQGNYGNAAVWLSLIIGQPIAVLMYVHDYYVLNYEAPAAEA

[20] = target: T2, Diacylglycerol O-acyltransferase 1 (Homo sapiens); assay: Residual DGAT activity in human HepG2 cells using [14C]glycerol as substrate assessed as formation of [14C]-triglyceride at 3 uM by chromatographic analysis relative to control
[21] = target: T2, Diacylglycerol O-acyltransferase 1 (Homo sapiens); assay: Residual DGAT activity in human HepG2 cells using [14C]acetate as substrate assessed as formation of [14C]-triglyceride at 10 uM by chromatographic analysis relative to control
[22] = target: T2, Diacylglycerol O-acyltransferase 1 (Homo sapiens); assay: Residual DGAT activity in human HepG2 cells using [14C]glycerol as substrate assessed as formation of [14C]-triglyceride at 10 uM by chromatographic analysis relative to control
[23] = target: T3, Diacylglycerol O-acyltransferase 1 (Rattus norvegicus) (UniProt Q9ERM3); assay: as §1; conditions: Microsome; outline: as §2
T3 sequence (whole entry): T1 sequence (Q9ERM3 whole entry)

With `O=C(c1ccc2[nH]c(COc3ccc(C45CC6CC(CC(C6)C4)C5)cc3)nc2c1)N1CCCCC1` the IC50 [1] was 27.5 µM.
`O=C(NCc1ccccn1)c1ccc2[nH]c(COc3ccc(C45CC6CC(CC(C6)C4)C5)cc3)nc2c1` gave an IC50 [1] of 20 µM.
In the case of `O=C(NCc1cccs1)c1ccc2[nH]c(COc3ccc(C45CC6CC(CC(C6)C4)C5)cc3)nc2c1`, the IC50 [1] is reported as over 50 µM.
For `O=C(NCc1ccco1)c1ccc2nc(COc3ccccc3)[nH]c2c1`, the IC50 [1] was over 50 µM.
`O=C(NCc1ccco1)c1ccc2nc(COc3ccc(-c4ccccc4)cc3)[nH]c2c1` gave an IC50 [1] of over 50 µM.
For `CCCCCCCCCCC[C@@H](C[C@@H]1OC(=O)[C@H]1CCCCCC)OC(=O)[C@H](CC(C)C)NC=O` [ORLISTAT], the Activity (Mus musculus [2]) was 0.75%, the Activity (Mus musculus [3]) was 2.45% and the Activity (Mus musculus [4]) was 3.2%. For the same compound, the Activity (Mus musculus [5]) was 30.3 mg/dL, the Activity (Mus musculus [6]) was 41.2 g and the Activity (Mus musculus [7]) was 40 g. It also gave an Activity (Mus musculus [8]) of 39.1 g, an Activity (Mus musculus [9]) of 37.4 g and an Activity (Mus musculus [10]) of 33.6 g. It also gave an Activity (Mus musculus [11]) of 20.5 mg/dL, an Activity (Mus musculus [12]) of 40.8 mg/dL and an Activity (Mus musculus [13]) of 53.8 mg/dL.
With `CC1(C)Oc2ncnc(N)c2N=C1c1ccc([C@H]2CC[C@H](CC(=O)O)CC2)cc1` the IC50 [1] was 3.1 µM.
Work on `NC(=O)c1ccc2nc(COc3ccc(C45CC6CC(CC(C6)C4)C5)cc3)[nH]c2c1` yielded an IC50 [1] of over 50 µM.
`CC(C)NC(=O)c1ccc2nc(COc3ccc(C45CC6CC(CC(C6)C4)C5)cc3)[nH]c2c1` was tested, and the IC50 [1] was 20 µM.
`O=C(NC[C@H]1CCCO1)c1ccc2nc(COc3ccc(C45CC6CC(CC(C6)C4)C5)cc3)[nH]c2c1` gave an IC50 [1] of 8.7 µM.
In the case of `Cc1ccc(CNC(=O)c2ccc3nc(COc4ccc(C56CC7CC(CC(C7)C5)C6)cc4)[nH]c3c2)o1`, the IC50 [1] is reported as 11.4 µM.
Work on `O=C(NCc1ccco1)c1ccc2[nH]c(COc3ccc(C45CC6CC(CC(C6)C4)C5)cc3)nc2c1` yielded an Activity (Mus musculus [2]) of 0.94%, an Activity (Mus musculus [3]) of 3.16% and an Activity (Mus musculus [4]) of 4.1%. For the same compound, the Activity (Mus musculus [5]) was 21.2 mg/dL, the Activity (Mus musculus [14]) was 43.2 g and the Activity (Mus musculus [15]) was 42.3 g. The Activity (Mus musculus [16]) was 40.8 g, the Activity (Mus musculus [17]) was 38.9 g and the Activity (Mus musculus [18]) was 35.1 g. For the same compound, the Activity (HepG2) was over 50 µM, the IC50 [1] was 4.4 µM and the Activity (Mus musculus [11]) was 43.6 mg/dL. The Activity (Mus musculus [12]) was 41.8 mg/dL, the Activity (Mus musculus [13]) was 73.2 mg/dL and the residual activity [19] was 80.9%. It also gave a residual activity [20] of 69.5%, a residual activity [21] of 53% and a residual activity [22] of 45%.
`O=C(NC[C@@H]1CCCO1)c1ccc2nc(COc3ccc(C45CC6CC(CC(C6)C4)C5)cc3)[nH]c2c1` was tested, and the IC50 [1] was 9.5 µM.
`O=C(Nc1ccccc1)c1ccc2[nH]c(COc3ccc(C45CC6CC(CC(C6)C4)C5)cc3)nc2c1` gave an IC50 [1] of over 50 µM.
In the case of `O=C(c1ccc2[nH]c(COc3ccc(C45CC6CC(CC(C6)C4)C5)cc3)nc2c1)N1CCCC1`, the IC50 [1] is reported as 11.3 µM.
Work on `CC(C)c1cccc(C(C)C)c1NC(=O)c1ccc2nc(COc3ccc(C45CC6CC(CC(C6)C4)C5)cc3)[nH]c2c1` yielded an IC50 [1] of over 50 µM.
`O=C(NCc1ccccc1)c1ccc2nc(COc3ccc(C45CC6CC(CC(C6)C4)C5)cc3)[nH]c2c1` was tested, and the IC50 [1] was over 50 µM.
Compound `O=C(O)c1ccc2[nH]c(COc3ccc(C45CC6CC(CC(C6)C4)C5)cc3)nc2c1` has an IC50 [1] of over 50 µM.
`COC(=O)c1ccc2[nH]c(COc3ccc(C45CC6CC(CC(C6)C4)C5)cc3)nc2c1` showed an IC50 [1] of 23 µM.
`Cc1ccoc1CNC(=O)c1ccc2nc(COc3ccc(C45CC6CC(CC(C6)C4)C5)cc3)[nH]c2c1` gave an IC50 [1] of 25.4 µM.
Work on `CN(C)C(=O)c1ccc2nc(COc3ccc(C45CC6CC(CC(C6)C4)C5)cc3)[nH]c2c1` yielded an IC50 [1] of over 50 µM.
With `COc1cc(O)c(CC=C(C)C)c(O)c1C(=O)/C=C/c1ccc(O)cc1` the inhibition [23] was “Active”.
`CC(C)(C)c1ccc(OCc2nc3cc(C(=O)NCc4ccco4)ccc3[nH]2)cc1` was tested, and the IC50 [1] was 9 µM.
